Measurements: ChEMBL document CHEMBL1148900, “Isolation and characterization of five new tetrasaccharide glycosides from the roots of Ipomoea stans and their cytotoxic activity” (2004)
≈ marks a conversion by molar mass, not a printed value. Calls of active or inactive are those of the source. The calls are words filed in the database; no cut-off is given here.

Legend:
Assay type in all cases: functional
OVCAR-5 = assay: Cytotoxicity against human OVCAR5 cells after 72 hrs; details: OVCAR-5, 72 h, read-out: ED50 (the source's name)
Summary of the method: (§1)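 Cells kept in RPMI with 10% FBS at 37 °C, 5% CO₂, 100% humidity. Log-phase cells were exposed in triplicate to 0.5–100 μg/mL of compound for 72 h at 37 °C. Cell concentration was measured by protein analysis. ED₅₀ (dose inhibiting 50% of control growth) was read from a semilog plot of concentration (μg/mL) against percent viable cells.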

HCT-15 = assay: Cytotoxicity against human HCT15 cells after 72 hrs; details: for EC50: HCT-15, 72 h, read-out: ED50 (the source's name); summary of the method: as §1
[1] = (§2) Cytotoxicity against human UISO-SQC1 cells after 72 hrs; details: UISO-SQC1, 72 h, read-out: ED50 (the source's name); summary of the method: as §1
UISO-SQC1 = assay: as §2; summary of the method: as §1

| Compound | EC50 (OVCAR-5) [µg/mL] | EC50 (HCT-15) [µg/mL] | EC50 [1] [µg/mL] | Activity (HCT-15) | Activity (UISO-SQC1) |
| --- | --- | --- | --- | --- | --- |
| CCCCC[C@H]1CCCCCCCCCC(=O)O[C@@H]2[C@@H](O[C@@H]3O[C@H](C)[C@@H](OC(=O)C(C)C(C)O)[C@H](O)[C@H]3O)[C@H](C)O[C@@H](O[C@H]3[C@H](O[C@H]4[C@H](O1)O[C@H](C)[C@@H](O)[C@@H]4O)O[C@H](COC(=O)C(C)C(C)O)[C@@H](O)[C@@H]3O)[C@@H]2OC(=O)C(C)C (some centres not stated) [STANSIN 1] | > 25 | > 24 | – | – | – |
| CCCCC[C@H]1CCCCCCCCCC(=O)O[C@@H]2[C@@H](O[C@@H]3O[C@H](C)[C@@H](OC(=O)C(C)CC)[C@H](O)[C@H]3O)[C@H](C)O[C@@H](O[C@H]3[C@H](O[C@H]4[C@H](O1)O[C@H](C)[C@@H](O)[C@@H]4O)O[C@H](CO)[C@@H](O)[C@@H]3O)[C@@H]2OC(=O)C(C)CC (some centres not stated) [STANSIN 5] | 1.5 (≈ 1.47 µM) | 24 (≈ 23.5 µM) | 4 (≈ 3.91 µM) | – | – |
| CCCCC[C@H]1CCCCCCCCCC(=O)O[C@@H]2[C@@H](O[C@@H]3O[C@H](C)[C@@H](OC(=O)C(C)C(C)O)[C@H](O)[C@H]3O)[C@H](C)O[C@@H](O[C@H]3[C@H](O[C@H]4[C@H](O1)O[C@H](C)[C@@H](O)[C@@H]4O)O[C@H](COC(=O)C(C)C(C)O)[C@@H](O)[C@@H]3O)[C@@H]2OC(=O)C(C)CC (some centres not stated) [STANSIN 3] | > 25 | > 24 | – | – | – |
| CCCCC[C@H]1CCCCCCCCCC(=O)O[C@@H]2[C@@H](O[C@@H]3O[C@H](C)[C@@H](OC(=O)C(C)C)[C@H](O)[C@H]3O)[C@H](C)O[C@@H](O[C@H]3[C@H](O[C@H]4[C@H](O1)O[C@H](C)[C@@H](O)[C@@H]4O)O[C@H](CO)[C@@H](O)[C@@H]3O)[C@@H]2OC(=O)C(C)CC (some centres not stated) [STANSIN 4] | 5.5 (≈ 5.45 µM) | – | – | inactive | inactive |
| CCCCC[C@H]1CCCCCCCCCC(=O)O[C@@H]2[C@@H](O[C@@H]3O[C@H](C)[C@@H](OC(=O)C(C)C(C)O)[C@H](O)[C@H]3O)[C@H](C)O[C@@H](O[C@H]3[C@H](O[C@H]4[C@H](O1)O[C@H](C)[C@@H](O)[C@@H]4O)O[C@H](COC(=O)C(C)C(C)O)[C@@H](O)[C@@H]3O)[C@@H]2OC(=O)CC(C)C (some centres not stated) [STANSIN 2] | > 25 | > 24 | – | – | – |
